Series [1] deals with LNCaP. Description: Antioxidant activity in human LNCAP cells assessed as inhibition of t-BuOOH-induced ROS level after 30 mins by DCFH-DA dye-based spectrofluorometric analysis. The format is functional, cell-based.
The test system of series [2] is LNCaP. Description: Prooxidant activity in human LNCAP cells assessed as increase in depletion of intercellular GSH level at 1 to 10 uM after 24 hrs by MCB dye-based spectrofluorometric analysis. The format is functional, cell-based. The essentials: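 LNCaP cells seeded at 2 × 10⁴ cells/well, treated 1–10 µM for 24 h at 37 °C, 5% CO₂; washed, 50 µM monochlorobimane in PBS 30 min at 37 °C, fluorescence read at excitation 360 nm, emission 465 nm; arbitrary fluorescence units; mean ± SD, three independent experiments.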

Series [3] deals with LNCaP. Description: Induction of ROS generation in human LNCAP cells at 1 to 10 uM after 24 hrs by DCFH-DA dye-based spectrofluorometric analysis relative to control. The format is functional. The gist of the method:
(§1)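 LNCaP cells seeded at 2 × 10⁴ cells/well, exposed to compounds (1–10 µM) for 24 h; then loaded with 5 µM DCFH-DA in PBS, 37 °C, 5% CO₂, 30 min, washed, fluorescence read (excitation 485 nm). Antioxidant lines involve t-BuOOH challenge. Output as fold increase of intracellular ROS over untreated; mean ± SD, three independent experiments.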

The test system of series [4] is LNCaP. Description: Antiproliferative activity against human LNCAP cells after 120 hrs by MTT assay. Type of series: functional, cell-based. The essentials:
(§2)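 DU-145, PC-3 and LNCaP cells grown in RPMI with 10% fetal calf serum, 37 °C, 5% CO₂; seeded at 5 × 10³ cells/well, exposed to 0.1–50 µM for 120 h. After PBS wash, MTT (5 mg/mL) in PBS 4 h, formazan dissolved in isopropanol, read at 570 nm. Viability as % of untreated; IC50 from at least three independent dose-response curves.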
On the technique in general: Formazan colour is commonly taken as a measure of viable cells.

Series [5] concerns LNCaP. Description: Induction of apoptosis in human LNCAP cells assessed as increase in DNA fragmentation after 24 hrs by spectrophotometer. The format is functional, cell-based. The essentials: (§3)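 LNCaP cells seeded at 1 × 10³ cells/well, treated 1–10 µM for 24 h at 37 °C, 5% CO₂; lysed 30 min, centrifuged, supernatant ELISA with biotin anti-histone and peroxidase anti-DNA antibodies on streptavidin plate, ABTS 20 min, read 405 nm. Fold increase = treated/untreated absorbance; mean ± SD, three independent experiments.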

Series [6] relates to LNCaP. Description: Antioxidant activity in human LNCAP cells assessed as inhibition of t-BuOOH-induced ROS level at 1 to 10 uM after 24 hrs by DCFH-DA dye-based spectrofluorometric analysis. Type of series: functional, cell-based.
Series [7] relates to DU-145. Description: Antiproliferative activity against human DU145 cells at 10 uM after 48 hrs by SRB assay relative to control. The format is functional. The essentials:
(§4)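 NCI one-dose screen at 10 µM across 60 human tumour lines, 48 h exposure; growth given relative to no-drug control and to time-zero cell number, so 0–100 means inhibition and below 0 lethality; 100 means no inhibition.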

Series [8] is filed under the species Homo sapiens. Description: Selectivity ratio of Ki for human alpha1D adrenoceptor to Ki for human alpha1B adrenoceptor.
Series [9] can be described thus: Selectivity index, ratio of cytotoxic concentration for HGF cells to IC10 for human LNCAP cells. Type of series: toxicity. Particulars: HGF cells and LNCAP cells, read-out: Selectivity Index.
For series [10], the target named is T1, Alpha-1A adrenergic receptor (Homo sapiens, UniProt P35348).
T1 sequence (P35348 whole entry): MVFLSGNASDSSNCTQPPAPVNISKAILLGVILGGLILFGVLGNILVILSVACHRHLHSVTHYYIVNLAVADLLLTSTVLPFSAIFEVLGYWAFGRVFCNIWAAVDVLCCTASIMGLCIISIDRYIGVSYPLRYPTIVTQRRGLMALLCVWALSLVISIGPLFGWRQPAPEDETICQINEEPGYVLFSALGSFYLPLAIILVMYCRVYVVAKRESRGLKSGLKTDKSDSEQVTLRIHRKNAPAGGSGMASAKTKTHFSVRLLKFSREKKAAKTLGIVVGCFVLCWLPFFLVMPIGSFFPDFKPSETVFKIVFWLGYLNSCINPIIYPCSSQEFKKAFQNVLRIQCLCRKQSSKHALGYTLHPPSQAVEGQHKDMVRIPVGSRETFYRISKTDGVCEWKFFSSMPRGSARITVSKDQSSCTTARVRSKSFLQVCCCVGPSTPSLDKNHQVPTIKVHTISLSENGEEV
Description: Displacement of [3H]prazosin from human alpha1A adrenoceptor expressed in CHO cell membranes after 30 mins. On the technique in general: In a radioligand displacement assay an active substance lowers the binding of a labelled ligand.

For series [11], the system named is LNCaP. Description: Induction of necrosis in human LNCAP cells assessed as loss of plasma membrane integrity at 1 to 10 uM after 24 hrs by trypan blue staining-based Neubauer hemocytometric method. Type of series: functional, cell-based. The essentials:
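LNCaP cells seeded at 1 × 10⁶ cells/well, treated 1–10 µM for 24 h at 37 °C, 5% CO₂; scraped into PBS, mixed 1:1 with 0.5% trypan blue, counted on a Neubauer hemocytometer; percentage of stained cells from at least 3 separate counts.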

For series [12], the system named is PC-3. Description: Growth inhibition of human PC3 cells at 10 uM after 48 hrs by SRB assay relative to control. The conditions noted are these: PC-3, 48 h, read-out: GI. Type of series: functional. The essentials: as §4
In general terms: In SRB staining, fixed cells bind dye roughly in proportion to their protein.

Series [13] has as its system LNCaP. Description: Antioxidant activity in human LNCAP cells assessed as inhibition of t-BuOOH-induced ROS level at 1 to 10 uM after 30 mins by DCFH-DA dye-based spectrofluorometric analysis relative to control. The format is functional.
Series [14] deals with PC-3. Description: Antiproliferative activity against human PC3 cells after 120 hrs by MTT assay. Particulars: PC-3, 120 h. Type of series: functional, cell-based. The essentials: as §2
Series [15] relates to Panel NCI-60 (60 carcinoma cell lines). Description: Antiproliferative activity against human NCI60 cells at 10 uM after 48 hrs by SRB assay. Type of series: functional, cell-based. The gist of the method:
as §4

In series [16] the test system is LNCaP. Description: Induction of apoptosis in human LNCAP cells assessed as increase in DNA fragmentation at 1 to 10 uM after 24 hrs by spectrophotometer relative to control. The format is functional. The gist of the method: as §3
In series [17] the target is T2, Alpha-1D adrenergic receptor (Homo sapiens, UniProt P25100).
T2 sequence (P25100 whole entry): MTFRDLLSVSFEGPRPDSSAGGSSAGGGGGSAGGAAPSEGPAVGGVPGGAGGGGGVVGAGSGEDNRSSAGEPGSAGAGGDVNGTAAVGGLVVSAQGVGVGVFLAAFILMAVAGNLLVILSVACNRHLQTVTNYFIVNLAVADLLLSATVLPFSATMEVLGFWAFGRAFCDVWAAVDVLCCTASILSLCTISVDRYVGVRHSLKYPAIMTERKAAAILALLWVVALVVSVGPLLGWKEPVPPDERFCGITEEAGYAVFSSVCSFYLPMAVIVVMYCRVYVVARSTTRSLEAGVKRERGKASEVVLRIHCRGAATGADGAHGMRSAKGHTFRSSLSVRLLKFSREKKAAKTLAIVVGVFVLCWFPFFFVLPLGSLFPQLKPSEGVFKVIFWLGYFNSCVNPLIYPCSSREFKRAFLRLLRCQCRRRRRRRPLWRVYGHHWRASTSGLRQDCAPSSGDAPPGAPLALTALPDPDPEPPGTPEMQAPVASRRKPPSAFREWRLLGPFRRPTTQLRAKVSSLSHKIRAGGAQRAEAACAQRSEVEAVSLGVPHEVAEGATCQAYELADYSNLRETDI
Description: Displacement of [3H]prazosin from human alpha1D adrenoceptor expressed in CHO cell membranes after 30 mins.

Series [18] has as its system LNCaP. Description: Induction of ROS generation in human LNCAP cells after 24 hrs by DCFH-DA dye-based spectrofluorometric analysis. Type of series: functional, cell-based. The essentials: as §1
Series [19] in a line: Selectivity index, ratio of cytotoxic concentration for HGF cells to IC50 for human LNCAP cells. Type of series: toxicity. The conditions noted are these: HGF cells and LNCAP cells, read-out: Selectivity Index.
The subject of series [20] is DU-145. Description: Antiproliferative activity against human DU145 cells after 120 hrs by MTT assay. Particulars: DU-145, 120 h. Type of series: functional, cell-based. The essentials: as §2
For series [21], the species on record is Homo sapiens. Description: Selectivity ratio of Ki for human alpha1A adrenoceptor to Ki for human alpha1B adrenoceptor.
For series [22], the target named is T3, Alpha-1B adrenergic receptor (Homo sapiens, UniProt P35368).
T3 sequence (P35368 whole entry): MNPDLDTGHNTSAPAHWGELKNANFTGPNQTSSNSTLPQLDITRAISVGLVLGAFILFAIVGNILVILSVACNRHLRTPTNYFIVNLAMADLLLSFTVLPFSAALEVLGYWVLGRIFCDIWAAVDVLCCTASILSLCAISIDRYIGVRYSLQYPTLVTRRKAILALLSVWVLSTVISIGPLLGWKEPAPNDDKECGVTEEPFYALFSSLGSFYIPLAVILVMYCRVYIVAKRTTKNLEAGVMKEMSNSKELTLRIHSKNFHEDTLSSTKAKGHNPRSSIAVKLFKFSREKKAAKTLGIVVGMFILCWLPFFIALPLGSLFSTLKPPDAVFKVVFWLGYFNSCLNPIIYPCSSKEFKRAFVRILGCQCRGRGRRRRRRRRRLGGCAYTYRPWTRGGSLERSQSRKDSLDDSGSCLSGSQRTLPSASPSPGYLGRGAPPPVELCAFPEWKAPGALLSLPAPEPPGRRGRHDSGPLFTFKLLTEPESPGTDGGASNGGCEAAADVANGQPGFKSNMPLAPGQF
Description: Displacement of [3H]prazosin from human alpha1B adrenoceptor expressed in CHO cell membranes after 30 mins.

These results are taken from ChEMBL document CHEMBL4138091, “Quinazoline based α1-adrenoreceptor antagonists with potent antiproliferative activity in human prostate cancer cell lines” (Eur J Med Chem, 2017).

Calls of active or inactive are those of the source. No cut-off for these calls is given here.

Regarding `COc1cc2nc(N3CCC[C@H](NC4=CC(=O)c5ccccc5C4=O)C3)nc(N)c2cc1OC`, in the series on LNCaP [1], the inhibition result was “Dose-dependent effect”. In addition, the result (in the series on LNCaP [2]; in series [15]) was Active. Also, the Activity is 56% with LNCaP [3], “Dose-dependent effect” with LNCaP [5], 54% with DU-145 [7] and “Dose-dependent effect” with LNCaP [18]. The 50% inhibitory concentration (IC50) – broadly, the point on the concentration scale where inhibition reaches its midpoint – is 6.32 µM in the series on LNCaP [4], 18.2 µM in the series on PC-3 [14] and 18.5 µM with DU-145 [20]. Moreover, the inhibition entry in the series with LNCaP [6] was “inactive”. Besides, the results for the Ratio Ki in the series listed under Homo sapiens [8] and in the series filed under Homo sapiens [21] were 4 and 13, respectively. Besides, the selectivity ratio turned out to be 9.1 in series [9] and 4.7 in series [19]. Also, the figures for the Ki in series [10], in [17] and in series [22] were 0.00708 µM, 0.00214 µM and 0.000525 µM, respectively. Besides, in the series on LNCaP [11], the result was inactive. Besides, the inhibition of growth at 10 µM with PC-3 [12] was 77%. The “inhibition (INH)” value with LNCaP [13] came out at 34%. Also, in the series with LNCaP [16], the “fold change (FC)” value is 9.9.
